Experimental data as given in PMC4931879 (The Journal of Pharmacology and Experimental Therapeutics, 2016).

Tests used:
[1] = system: Aβx-42 in H4-APPsw cell cultures; experiment: Automated multiplex HTRF assay, Aβx-42 in H4-APPsw cell cultures; assay type: cell-based
Summary of the method: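 H4-APPsw cultures treated overnight, 1 pM to 50 μM. Aβx-42 and Aβ1-x were read together in an automated HTRF multiplex; the Aβx-42 detection pairing includes monoclonal 4G8. Concentrations came from synthetic-peptide calibration curves (quadratic fit). Seven independent assays; IC50 for Aβx-42 and maximum percent inhibition for Aβ1-x, given with standard deviations.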

[2] = system: Aβ1-42, Aβ1-40, Aβ1-38 and Aβ1-37 in H4-APPsw cell cultures; assay type: cell-based; conditions: overnight
Summary of the method: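 H4-APPsw cultures incubated overnight with test compound at 0.46 to 333 nM, with 0.1% DMSO vehicle and a γ-secretase inhibitor reference at 1 μM. Aβ1-42, Aβ1-40, Aβ1-38 and Aβ1-37 were measured by Meso Scale 4-plex immunoassay. Concentrations came from on-plate synthetic-peptide calibration curves (quadratic fit), in pM corrected for dilution. Two replicate wells, standard error shown.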

[3] = system: Aβ1-x in H4-APPsw cell cultures; experiment: Automated multiplex HTRF assay, Aβ1-x in H4-APPsw cell cultures; assay type: cell-based; conditions: read-out: Aβ1-x maximum inhibition, H4-APPsw cell cultures, overnight, at 50 μM; ± standard deviation
[4] = system: Aβ1-42 in H4-APPsw cell cultures; experiment: Aβ1-42 immunoassay; assay type: cell-based; conditions: read-out: Aβ1-42 IC50
Summary of the method: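 Overnight exposure of H4-APPsw cultures, 10 pM to 10 μM. Aβ1-42 and Aβ1-40 were measured in parallel from the same cultures by automated HTRF immunoassays. Concentrations came from synthetic-peptide calibration curves (quadratic fit). Three independent assays; IC50 given with standard deviation.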

[5] = system: Aβ peptides in H4-APPsw cell cultures; assay type: cell-based; conditions: overnight, 100 nM
Summary of the method: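 H4-APPsw cultures incubated overnight with 0.1% DMSO or test compound at 100 nM. Aβ peptides were immunoprecipitated and analysed by MALDI mass spectrometry. Peaks were assigned by expected mass, referenced to an equimolar mix of synthetic peptides including [14N]Aβ1-40.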

Notch1 = experiment: Cell-based transcriptional reporter assay, Notch1; conditions: read-out: Notch1 IC50
Notch3 = experiment: Cell-based transcriptional reporter assay, Notch3; conditions: read-out: Notch3 IC50
brain Aβ peptides = experiment: Brain Aβ peptides in rats after single intravenous doses; assay type: in vivo, Sprague-Dawley rats; conditions: rat
Summary of the method: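 Female Sprague-Dawley rats, 10–12 weeks old, fasted from 16 h before to 4 h after dosing. Given IV 1, 5 or 10 mg/kg or vehicle (PEG400/ethanol/Solutol HS 15, 93:5:2 w/w/w; 1.5 ml/kg) in randomized order. n = 4 per time point, killed by CO2 at 10 min, 30 min, and 1, 3, 7, 12 and 24 h. Brain without cerebellum frozen in liquid nitrogen. Aβ1-42/40/38/37 measured by singleplex ELISAs; Aβ1-x by 4G8/252Q6-HRP ELISA; compared with vehicle.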

[6] = Plasma exposure in rats after single intravenous doses; assay type: in vivo, Sprague-Dawley rats; conditions: rat, intravenous 1, 5, 10 mg/kg
Summary of the method: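 Same IV rat study: fasted females, 1, 5 or 10 mg/kg in PEG400/ethanol/Solutol, n = 4 per time point from 10 min to 24 h. Blood taken by cardiac puncture into EDTA for plasma. Plasma deproteinized and extracted with acetonitrile, then analysed by UPLC-MS/MS (C18 column at 60°C); quantitation range 10–5000 nM.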

[7] = Distribution into rat brain after oral administration; assay type: in vivo, rats; conditions: 10 mg/kg oral
Summary of the method: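 Rats dosed orally at 10 mg/kg in PEG400/Solutol/TPGS (90:5:5 w/w/w). n = 3 per time point, sampled at 1, 4, 8 and 24 h. Jugular blood collected into EDTA and centrifuged at 4°C (1500–2000 × g). Brain blotted, weighed and homogenized in 4 volumes of PBS; cerebellum analysed. Samples stored at −20°C, then LC-MS/MS. Brain-to-plasma ratios per time point and brain/plasma AUC ratio.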

[8] = system: amyloid-β precursor protein C-terminal fragment; experiment: APP C-terminal fragment accumulation in rat brain; assay type: in vivo, rats; conditions: 30 mg/kg oral, 8 or 12 hours
CSF Aβ peptides [9] = experiment: CSF Aβ peptides in dogs after single oral doses; assay type: in vivo, beagle dogs; conditions: dog
Summary of the method: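 Male beagles, about 1 year old, 8–11 kg, with indwelling lumbar catheters; CSF sampled while conscious and lightly restrained. Fasted 16 h before dosing, fed 4 h after. Four dogs in a randomized crossover with 1-week washout: oral 2, 5 or 30 mg/kg or vehicle. CSF taken predose and up to 72 h, spun at 1330 × g for 10 min at 4°C. Aβ1-42/40/38/37 measured by Meso Scale 4-plex; the four were also summed.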

CSF Aβ peptides [10] = experiment: CSF Aβ peptides in healthy human subjects after a single 900-mg oral dose; assay type: in vivo
Summary of the method: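 Placebo-controlled, double-blind single-dose panel of 15 healthy young men and women of non-child-bearing potential. Single 900-mg oral dose or placebo, given fasted. CSF collected via indwelling lumbar catheter at −1, 0, 2, 4, 6, 8, 12, 15, 18 and 24 h. Aβ1-42/40/38 measured by Meso Scale 3-plex; Aβ1-37 by 26D6/Aβ1-37-selective polyclonal ELISA; Aβ1-x by 4G8/26D6-HRP ELISA.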

Aβ1-42 = experiment: PK/PD across species: Aβ1-42 trough versus plasma exposure; assay type: in vivo; conditions: nonlinear fit of the entire data set: rat, dog, monkey, human
Summary of the method: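 CSF Aβ1-42 trough (lowest level after dosing) plotted against plasma AUC and Cmax. Values were per individual human subject and per dose in individual dogs and monkeys. Rats used group means, with troughs for both brain and CSF, drawn from the IV study plus two further time courses. A nonlinear fit of the pooled data gave the exposure at 50% inhibition.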

[11] = 14-day daily oral dose safety assessment in rats; assay type: in vivo; conditions: for AUC at 14 days: rat, in vivo, po, 100 mg/kg
Summary of the method: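 Safety study in male and female rats given daily oral doses of 10, 30 or 100 mg/kg for 14 days; plasma AUC determined on day 14.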

CSF Aβ peptides [12] = experiment: CSF Aβ peptides in monkeys after single intravenous doses; assay type: in vivo, cynomolgus monkeys; conditions: monkey
[13] = Plasma exposure in monkeys after single intravenous doses; assay type: in vivo, cynomolgus monkeys; conditions: monkey, intravenous 5 or 15 mg/kg
Summary of the method: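 Crossover in four lumbar-catheterized male cynomolgus monkeys given IV 5 or 15 mg/kg or vehicle. Blood drawn at 1, 2, 3, 4, 5 and 30 min and at 1, 2, 4, 7, 10, 24 and 48 h. Samples kept on ice and centrifuged at 2880 × g for 10 min; plasma kept for compound levels.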

[14] = system: Aβ1-42 levels in cerebrospinal fluid; conditions: clinical trials, even at high doses; ref Galasko et al., 2007; cited from earlier work
[15] = single intravenous dose 1, 5 or 10 mg/kg
[16] = 30 mg/kg oral, 24 hours after dose
[17] = intravenous, 12–24 hours after the 30-mg/kg dose (so in the source)

With `C[C@H](c1ccc(F)cc1CCCC(=O)O)N(c1cc(F)ccc1F)S(=O)(=O)c1ccc(Cl)cc1` [BMS-299897, (R)-4-(2-(1-((4-chloro-N-(2,5-difluorophenyl)phenyl)sulfonamido)ethyl)-5-fluorophenyl)butanoic acid, reference compound] the “Reduction of Aβx-42 versus Aβ1-x in the multiplex assays (relative potency)” value ([1]; H4-APPsw cell cultures, overnight, 1 pM to 50 μM) was “approximately equal potency” and the “Effect on production of Aβ1-42, Aβ1-40, Aβ1-38 and Aβ1-37” value ([2]; 1 μM) was “inhibited production of all four Aβ peptides”.

With `CNc1nc(Nc2ccc(-n3cnc(C)n3)c(OC)c2)nc2c1CC[C@H]2c1ccc(F)cc1` [BMS-932481, (S)-7-(4-fluorophenyl)-N2-(3-methoxy-4-(3-methyl-1H-1,2,4-triazol-1-yl)phenyl)-N4-methyl-6,7-dihydro-5H-cyclopenta[d]pyrimidine-2,4-diamine] the IC50 ([1]; read-out: Aβx-42 IC50) was 5.5 nM, the inhibition at 50 µM [3] was at most 30% and the IC50 [4] was 6.6 nM. The “Effect on the overall level of Aβ” value ([2]; 0.46 to 333 nM) was “little if any effect”, the “Aβ1-42 and Aβ1-40 detected by IP-MALDI mass spectroscopy” value [5] was “no Aβ1-42 or Aβ1-40 was detected” and the IC50 (Notch1) was about 1000 nM. For the same molecule, the IC50 (Notch3) was about 1000 nM, the “Sum of brain Aβ1-42, Aβ1-40, Aβ1-38 and Aβ1-37 concentrations, change” value (brain Aβ peptides; intravenous 1, 5 or 10 mg/kg) was “no significant changes” and the “Brain Aβ1-x change” value (brain Aβ peptides; intravenous, any dose or time point) was “no significant changes”. For the same molecule, the “Brain Aβ1-37 maximal increase” value (brain Aβ peptides; [15]) was “ca. 6 fold”, the “Brain Aβ1-38 maximal increase” value (brain Aβ peptides; [15]) was “ca. 2 fold” and the “Brain Aβ1-40 maximum reduction relative to vehicle-treated rats” value (brain Aβ peptides; [15]) was “about 75%”. The “Brain Aβ1-42 maximum reduction relative to vehicle-treated rats” value (brain Aβ peptides; [15]) was “about 75%”, the “Concentrations in blood plasma, dose proportionality” value [6] was “dose-proportional” and the Brain penetration [7] was “moderate brain penetration”. The “Effect on APP C-terminal fragment accumulation in brain” value [8] was “no effect”, the “CSF Aβ1-37 maximal increase” value (CSF Aβ peptides [9]; 30 mg/kg oral) was 5 fold and the “CSF Aβ1-40 maximum reduction” value (CSF Aβ peptides [9]; [16]) was “ca. 65%”. For the same molecule, the “CSF Aβ1-42 maximum reduction” value (CSF Aβ peptides [9]; [16]) was “ca. 65%”, the “Effect on the sum of the four CSF Aβ peptides” value (CSF Aβ peptides [9]; oral 2, 5 or 30 mg/kg) was “little, if any, effect” and the “CSF Aβ1-37 increase” value (CSF Aβ peptides [10]) was “ca. 12 fold”. For the same molecule, the “CSF Aβ1-40 change” value (CSF Aβ peptides [10]) was “decrease”, the “CSF Aβ1-42, level relative to predose” value (CSF Aβ peptides [10]; after 24 hours) was 50 % of predose levels and the “CSF Aβ1-38 increase” value (CSF Aβ peptides [10]; gradual increase) was “about 2 fold”. For the same molecule, the “CSF Aβ1-x transient increase” value (CSF Aβ peptides [10]; the same increase in the placebo group) was “approximately 40%”, the “Plasma AUC at 50% inhibition (Aβ1-42 trough)” value (Aβ1-42) was 11 μM⋅h and the AUC at 14 days ([11]; female) was 508 µM·h. The AUC at 14 days ([11]; male) was 892 µM·h and the “Histologic changes suggestive of Notch inhibition” value ([11]; rat, 10, 30 or 100 mg/kg daily oral for 14 days, any dose level) was “no histologic changes suggestive of Notch inhibition”.

In the case of `Cc1ncn(-c2ccc3cc2OC/C=C\CNc2nc(nc4c2CC[C@H]4c2ccc(Cl)cc2F)N3)n1` [BMS-986133, (S,Z)-17-(4-chloro-2-fluorophenyl)-34-(3-methyl-1H-1,2,4-triazol-1-yl)-16,17-dihydro-15H-4-oxa-2,9-diaza-1(2,4)-cyclopenta[d]pyrimidina-3(1,3)-benzenacyclononaphan-6-ene], the “Effect on CSF Aβ1-x or the sum of the four Aβ peptides” value (CSF Aβ peptides [12]; intravenous 5 or 15 mg/kg) is reported as “little, if any, effect”, the “CSF Aβ1-40 maximum reduction” value (CSF Aβ peptides [12]; [17]) is reported as “ca. 75%” and the “CSF Aβ1-42 maximum reduction” value (CSF Aβ peptides [12]; [17]) is reported as “ca. 75%”. The “Concentrations in blood plasma, dose proportionality” value [13] was “dose-proportional”.

For `CC(C(=O)O)c1ccc(-c2ccccc2)c(F)c1` (stereo not drawn) [flurbiprofen], the “Effect on Aβ1-42 levels in cerebrospinal fluid” value [14] is given as “no effect”.
